Article PMC5131535 (ACS chemical neuroscience, 2016)
Values joined by “and” are separate entries in the source; they are usually repeats but may differ in a detail not shown here. Identical values can stand only once. Like-named read-outs stand apart in the source and are kept apart here.

What was measured:
[1] = tested on: ROMK; conditions: read-out: ROMK IC50 EP, cited from earlier work
[2] = tested on: ROMK; conditions: read-out: ROMK IC50 Tl+; ref [16]; cited from earlier work
[3] = tested on: Kir7.1; conditions: read-out: Kir7.1 IC50 EP, cited from earlier work
[4] = Protein binding in plasma; conditions: rat
[5] = target: T1, Kir7.1 (Homo sapiens, UniProt O60928, M125R); experiment: Whole-cell patch clamp electrophysiology, Kir7.1; format: cell-based; conditions: Kir7.1 IC50 (Patch clamp), -120 mV
T1 sequence (O60928 1-360 M125R): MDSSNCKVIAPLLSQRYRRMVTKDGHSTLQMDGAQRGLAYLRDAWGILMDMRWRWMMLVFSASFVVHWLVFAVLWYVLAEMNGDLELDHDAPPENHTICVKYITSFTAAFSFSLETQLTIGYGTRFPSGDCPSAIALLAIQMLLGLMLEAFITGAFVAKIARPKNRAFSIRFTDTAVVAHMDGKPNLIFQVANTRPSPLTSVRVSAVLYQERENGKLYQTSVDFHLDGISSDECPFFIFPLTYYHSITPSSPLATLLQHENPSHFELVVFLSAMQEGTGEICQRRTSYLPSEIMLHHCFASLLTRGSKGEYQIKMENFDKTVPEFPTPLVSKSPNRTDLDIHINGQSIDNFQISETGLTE
In short: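 Human Kir7.1 (WT or mutant) was transiently co-transfected with EGFP into HEK-293T cells, which were replated next day on poly-L-lysine coverslips. Whole-cell clamp used bath 5 mM KCl, pH 7.4, and pipette 135 mM KCl, pH 7.3. Cells were held at −75 mV, stepped 500 ms to −120 mV, then ramped to 120 mV, every 5 s. Increasing test-compound doses were superfused, then BaCl₂ block; current read at −120 mV; variable-slope Hill fit, mean of n = 5.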

[6] = target: T2, Kir2.2 (Homo sapiens, UniProt Q14500); experiment: Tl+ flux selectivity assay, Kir2.2; format: cell-based; conditions: Thallium flux, Kir7.1 over Kir2.2
T2 sequence (Q14500 1-433): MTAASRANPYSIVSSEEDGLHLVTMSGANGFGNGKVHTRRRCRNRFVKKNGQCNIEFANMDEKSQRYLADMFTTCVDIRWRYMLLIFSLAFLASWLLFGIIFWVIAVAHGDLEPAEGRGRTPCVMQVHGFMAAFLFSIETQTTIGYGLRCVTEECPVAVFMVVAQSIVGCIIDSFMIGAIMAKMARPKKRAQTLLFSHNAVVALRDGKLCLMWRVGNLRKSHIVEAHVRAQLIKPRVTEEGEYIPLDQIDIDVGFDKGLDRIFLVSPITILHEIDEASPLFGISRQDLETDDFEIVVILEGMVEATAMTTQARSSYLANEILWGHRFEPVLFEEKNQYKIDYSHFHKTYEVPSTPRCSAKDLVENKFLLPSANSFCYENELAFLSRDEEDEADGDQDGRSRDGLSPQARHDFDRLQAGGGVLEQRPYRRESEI

[7] = target: T3, Kir7.1-M125R (Homo sapiens, UniProt O60928, M125R); experiment: Tl+ flux assay in T-REx-HEK293 cells expressing Kir7.1-M125R; format: cell-based
T3 sequence (O60928 1-360 M125R): T1 sequence (O60928 1-360 M125R)
In short: (§1)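 Tetracycline-inducible stable T-REx-HEK-293 lines, induced overnight with 1 µg/ml tetracycline in DMEM/10% dialyzed FBS. Cells loaded 1 hr with 1.2 µM Thallos-AM in HBSS/20 mM HEPES pH 7.3 with 0.01% Pluronic F-127. Baseline fluorescence (ex 470, em 540 nm) read at 1 Hz before adding stimulus buffer with 1.8 mM Tl₂SO₄. Traces normalized to first point and vehicle-subtracted; slope taken 5–20 s post-Tl⁺; IC50 by nonlinear regression of CRCs.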

[8] = target: T4, Kir2.1 (Homo sapiens, UniProt P63252); experiment: Tl+ flux selectivity assay, Kir2.1; format: cell-based; conditions: Thallium flux, Kir7.1 over Kir2.1
T4 sequence (P63252 1-427): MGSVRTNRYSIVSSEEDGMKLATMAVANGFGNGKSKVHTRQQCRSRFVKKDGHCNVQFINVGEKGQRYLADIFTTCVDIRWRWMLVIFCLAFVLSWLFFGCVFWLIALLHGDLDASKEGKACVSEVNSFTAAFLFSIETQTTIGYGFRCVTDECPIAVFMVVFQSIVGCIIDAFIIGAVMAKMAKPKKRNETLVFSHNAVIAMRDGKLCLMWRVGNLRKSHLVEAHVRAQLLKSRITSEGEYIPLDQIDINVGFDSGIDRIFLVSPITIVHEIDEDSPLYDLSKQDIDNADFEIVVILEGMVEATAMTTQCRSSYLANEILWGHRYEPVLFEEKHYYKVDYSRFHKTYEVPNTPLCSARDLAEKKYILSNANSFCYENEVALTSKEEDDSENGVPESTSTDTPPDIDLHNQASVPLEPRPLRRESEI
In short: as §1

[9] = tested on: Kir1.1; experiment: Tl+ flux selectivity assay, Kir1.1; format: cell-based; conditions: Thallium flux, Kir7.1 over Kir1.1
In short: as §1

[10] = target: T5, Kir2.3 (Homo sapiens, UniProt P48050); experiment: Tl+ flux selectivity assay, Kir2.3; format: cell-based; conditions: Thallium flux, Kir7.1 over Kir2.3
T5 sequence (P48050 1-445): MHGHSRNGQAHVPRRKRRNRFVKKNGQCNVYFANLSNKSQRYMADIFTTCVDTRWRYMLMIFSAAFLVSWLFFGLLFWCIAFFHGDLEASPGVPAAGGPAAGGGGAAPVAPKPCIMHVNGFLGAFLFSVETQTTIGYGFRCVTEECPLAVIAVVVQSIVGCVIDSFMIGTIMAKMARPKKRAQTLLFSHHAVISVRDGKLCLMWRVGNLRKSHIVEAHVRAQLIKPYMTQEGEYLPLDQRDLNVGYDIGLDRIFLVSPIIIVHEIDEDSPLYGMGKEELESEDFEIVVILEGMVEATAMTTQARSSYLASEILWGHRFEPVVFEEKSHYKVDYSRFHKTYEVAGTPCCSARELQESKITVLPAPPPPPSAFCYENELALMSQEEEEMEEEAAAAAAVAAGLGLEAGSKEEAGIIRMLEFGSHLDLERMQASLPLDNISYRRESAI

[11] = Protein binding in plasma; conditions: human
[12] = target: Kir6.2/SUR1 (Homo sapiens, UniProt Q14654); experiment: Tl+ flux selectivity assay, Kir6.2/SUR1; format: cell-based; conditions: Thallium flux, Kir7.1 over Kir6.2/SUR1
Chain of Kir6.2/SUR1 (Q14654 whole entry): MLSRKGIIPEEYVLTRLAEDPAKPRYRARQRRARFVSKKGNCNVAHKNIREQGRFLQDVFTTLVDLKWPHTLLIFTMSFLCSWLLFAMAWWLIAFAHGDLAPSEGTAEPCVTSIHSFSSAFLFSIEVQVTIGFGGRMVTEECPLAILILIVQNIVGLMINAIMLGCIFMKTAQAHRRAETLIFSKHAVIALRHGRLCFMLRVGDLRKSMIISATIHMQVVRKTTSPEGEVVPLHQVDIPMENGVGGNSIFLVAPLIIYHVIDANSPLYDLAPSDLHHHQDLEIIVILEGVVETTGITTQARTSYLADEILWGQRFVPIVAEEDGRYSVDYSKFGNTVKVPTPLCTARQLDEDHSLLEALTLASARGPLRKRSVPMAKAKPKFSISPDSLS
Chain of Kir6.2/SUR1 (Q09428 whole entry partner): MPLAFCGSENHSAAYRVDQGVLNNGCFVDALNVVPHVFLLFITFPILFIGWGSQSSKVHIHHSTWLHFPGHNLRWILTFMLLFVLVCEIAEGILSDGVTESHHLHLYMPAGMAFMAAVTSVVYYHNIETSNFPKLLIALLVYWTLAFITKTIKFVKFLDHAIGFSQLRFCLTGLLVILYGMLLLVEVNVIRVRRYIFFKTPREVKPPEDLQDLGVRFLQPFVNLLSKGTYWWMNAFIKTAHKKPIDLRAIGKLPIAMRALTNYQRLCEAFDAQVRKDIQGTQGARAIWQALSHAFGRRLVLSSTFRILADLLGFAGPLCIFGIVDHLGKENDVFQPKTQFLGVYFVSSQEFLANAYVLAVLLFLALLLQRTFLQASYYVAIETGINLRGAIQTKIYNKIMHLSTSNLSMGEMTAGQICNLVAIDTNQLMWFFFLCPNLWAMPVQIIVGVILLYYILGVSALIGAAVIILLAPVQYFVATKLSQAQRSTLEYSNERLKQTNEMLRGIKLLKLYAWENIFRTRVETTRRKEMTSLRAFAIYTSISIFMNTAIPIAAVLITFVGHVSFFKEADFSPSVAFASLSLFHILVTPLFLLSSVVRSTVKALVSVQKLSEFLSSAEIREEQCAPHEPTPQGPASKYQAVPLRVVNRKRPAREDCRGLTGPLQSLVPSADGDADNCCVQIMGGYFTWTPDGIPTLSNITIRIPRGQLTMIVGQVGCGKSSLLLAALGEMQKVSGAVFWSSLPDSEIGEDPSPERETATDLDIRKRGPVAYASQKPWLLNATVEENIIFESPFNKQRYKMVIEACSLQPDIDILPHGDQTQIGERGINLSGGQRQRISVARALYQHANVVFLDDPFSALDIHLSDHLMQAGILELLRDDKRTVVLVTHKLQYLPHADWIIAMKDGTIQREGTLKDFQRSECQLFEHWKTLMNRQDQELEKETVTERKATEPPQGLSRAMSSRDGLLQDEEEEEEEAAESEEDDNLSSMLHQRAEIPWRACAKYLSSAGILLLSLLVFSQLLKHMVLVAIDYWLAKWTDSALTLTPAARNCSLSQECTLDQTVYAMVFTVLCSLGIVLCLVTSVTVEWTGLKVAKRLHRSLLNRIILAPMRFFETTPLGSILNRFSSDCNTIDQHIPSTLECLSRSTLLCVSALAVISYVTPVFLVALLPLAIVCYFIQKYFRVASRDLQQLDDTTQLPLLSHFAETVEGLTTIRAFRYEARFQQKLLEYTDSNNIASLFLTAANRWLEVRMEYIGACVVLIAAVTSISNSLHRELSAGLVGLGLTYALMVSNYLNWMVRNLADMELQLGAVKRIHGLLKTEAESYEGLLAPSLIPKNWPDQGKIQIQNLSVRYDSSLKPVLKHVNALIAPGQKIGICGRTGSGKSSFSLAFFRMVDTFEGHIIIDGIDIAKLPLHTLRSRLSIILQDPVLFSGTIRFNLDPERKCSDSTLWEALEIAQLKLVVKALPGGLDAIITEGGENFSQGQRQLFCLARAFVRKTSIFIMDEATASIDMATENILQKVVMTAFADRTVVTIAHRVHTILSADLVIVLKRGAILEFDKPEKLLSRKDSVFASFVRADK
In short: as §1

[13] = target: T6, Kir4.1 (Homo sapiens, UniProt P78508); experiment: Tl+ flux selectivity assay, Kir4.1; format: cell-based; conditions: Thallium flux, Kir7.1 over Kir4.1
T6 sequence (P78508 1-379): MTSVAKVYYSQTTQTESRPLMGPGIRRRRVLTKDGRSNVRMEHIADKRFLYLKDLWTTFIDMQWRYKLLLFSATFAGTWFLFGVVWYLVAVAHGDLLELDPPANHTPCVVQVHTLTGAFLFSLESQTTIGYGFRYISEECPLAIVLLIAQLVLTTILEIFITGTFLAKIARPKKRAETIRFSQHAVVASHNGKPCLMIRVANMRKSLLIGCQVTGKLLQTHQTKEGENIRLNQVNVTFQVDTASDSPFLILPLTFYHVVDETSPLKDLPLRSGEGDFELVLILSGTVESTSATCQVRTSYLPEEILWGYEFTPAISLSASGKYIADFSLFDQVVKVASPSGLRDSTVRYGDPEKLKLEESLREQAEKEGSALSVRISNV
In short: as §1

[14] = Protein binding in plasma; conditions: mouse
[15] = target: T4, Kir2.1; conditions: read-out: Kir2.1 IC50; at pH 8.0; ref [24]; cited from earlier work

## O=[N+]([O-])c1ccc(CN2CCOCCOCCN(Cc3ccc([N+](=O)[O-])cc3)CCOCC2)cc1 [VU590]
[1]; ref [16]
  IC50: 240 nM
[2]
  IC50: 300 nM
[3]; ref [16]
  IC50: ~8000 nM and 8000 nM

## CC(C)(C)OC(=O)NC1CCN(Cc2cc(Cl)c3cccnc3c2O)CC1 [Compound 11, tert-Butyl (1-((5-chloro-8-hydroxyquinolin-7-yl)methyl)piperidin-4-yl)carbamate]
[4]
  fraction unbound: 0.036
[5]
  IC50: 470 nM
[6]
  Kir Channel Selectivity (Fold) 2.2: >18 Fold
[7]
  IC50: 1700 nM
[8]
  Kir Channel Selectivity (Fold) 2.1: >18 Fold
[9]
  Kir Channel Selectivity (Fold) 1.1: >18 Fold
[10]
  Kir Channel Selectivity (Fold) 2.3: >18 Fold
[11]
  fraction unbound: 0.011
[12]
  Kir Channel Selectivity (Fold) 6.2: 1 Fold
[13]
  Kir Channel Selectivity (Fold) 4.1: >18 Fold
[14]
  fraction unbound: 0.056

## COc1ccc(CNCc2cccc3ccccc23)cc1 [ML133]
[1]; ref [24]
  IC50: > 300000 nM
[15]
  IC50: 300 nM
[3]; ref [24]
  IC50: 33000 nM
